According to ChEMBL document CHEMBL4190337, “Design, Synthesis, and Antibacterial Activity of a Multivalent Polycationic Calix[4]arene-NO Photodonor Conjugate” (ACS Med Chem Lett, 2017):
Activity calls are given as the source filed them. No cut-off for these calls is given here.

What was measured:
Staphylococcus aureus [1] = assay: Bactericidal activity against Staphylococcus aureus ATCC 6538 assessed as reduction in bacterial count at 0.25 mM after 30 mins under dark condition by time kill assay relative to control; type: functional; set-up: scale not given: the % may be the effect or the level left
Procedure, shortened: (§1)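 Time-kill assay with the agent at 0.25 mM final in 5% EtOH/PBS, made from a 0.5 mM solution in 10% EtOH/PBS. Samples ran in duplicate, kept in the dark or illuminated, alongside PBS and 5% EtOH/PBS vehicle controls. Viable bacteria were counted as CFU/mL at set times and expressed as % and log reduction.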

[2] = Drug metabolism in MeOH/PBS solution assessed as […] release at 40 uM irradiated with 60 mW laser light by amperometric detection assay; type: functional
Procedure, shortened: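 NO release was profiled in MeOH/PBS (20/80) at 40 µM under visible light irradiation (λexc = 405 nm), using an optically matched solution of a model NO photodonor for comparison.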

[3] = Drug metabolism in MeOH/PBS solution assessed as […] release by measuring shift in maximum absorption wavelength at 40 uM irradiated with 60 mW laser light by UV-vis absorption spectra analysis; type: functional
Staphylococcus aureus [4] = assay: Bactericidal activity against Staphylococcus aureus ATCC 6538 assessed as reduction in bacterial count at 0.25 mM irradiated with 450 mW xenon light after 10 mins by time kill assay relative to control; type: functional; set-up: scale not given: the % may be the effect or the level left; procedure, shortened: as §1
Staphylococcus aureus [5] = assay: Bactericidal activity against Staphylococcus aureus ATCC 6538 assessed as log reduction in colony forming units at 0.25 mM after 30 mins under dark condition by time kill assay; type: functional; procedure, shortened: as §1
Staphylococcus aureus [6] = assay: Bactericidal activity against Staphylococcus aureus ATCC 6538 assessed as reduction in bacterial count at 0.25 mM irradiated with 450 mW xenon light up to 30 mins by time kill assay; type: functional, organism-based; procedure, shortened: as §1
Staphylococcus aureus [7] = assay: Bactericidal activity against Staphylococcus aureus ATCC 6538 assessed as log reduction in colony forming units at 0.25 mM irradiated with 450 mW xenon light after 10 mins by time kill assay; type: functional; procedure, shortened: as §1
Staphylococcus aureus [8] = assay: Bactericidal activity against Staphylococcus aureus ATCC 6538 assessed as reduction in bacterial count at 0.25 mM irradiated with 450 mW xenon light after 20 mins by time kill assay relative to control; type: functional; set-up: scale not given: the % may be the effect or the level left; procedure, shortened: as §1
Staphylococcus aureus [9] = assay: Bactericidal activity against Staphylococcus aureus ATCC 6538 assessed as log reduction in colony forming units at 0.25 mM irradiated with 450 mW xenon light after 20 mins by time kill assay; type: functional; procedure, shortened: as §1
Escherichia coli [10] = assay: Bactericidal activity against Escherichia coli ATCC 10536 assessed as reduction in bacterial count at 0.25 mM after 30 mins under dark condition by time kill assay; type: functional, organism-based; procedure, shortened: as §1
Escherichia coli [11] = assay: Bactericidal activity against Escherichia coli ATCC 10536 assessed as reduction in colony forming units at 0.25 mM irradiated with 450 mW xenon light after 30 mins by time kill assay; type: functional; set-up: scale not given: the % may be the effect or the level left; procedure, shortened: as §1
Escherichia coli [12] = assay: Bactericidal activity against Escherichia coli ATCC 10536 assessed as log reduction in colony forming units at 0.25 mM irradiated with 450 mW xenon light after 30 mins by time kill assay; type: functional; procedure, shortened: as §1
[13] = Cytotoxicity against human skin fibroblasts at 0.25 mM irradiated with 450 mW xenon light measured after 30 mins; details: 0.5 h, 250 µM
[14] = Drug metabolism in MeOH/PBS solution assessed as […] release at 170 uM irradiated with 60 mW laser light by amperometric detection assay; type: functional
Procedure, shortened: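 NO release followed during continuous visible-light irradiation at λexc 405 nm of optically matched solutions in MeOH/PBS (20/80), with the model donor at 170 µM; release profile recorded over irradiation time.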

SMILES	Activity (Staphylococcus aureus [1]) [%]	Drug metabolism [2]	Drug metabolism [3]	Activity (Staphylococcus aureus [4]) [%]	Activity (Staphylococcus aureus [5]) [log10CFU/ml]	Activity (Staphylococcus aureus [6])	Activity (Staphylococcus aureus [7]) [log10CFU/ml]	Activity (Staphylococcus aureus [8]) [%]	Activity (Staphylococcus aureus [9]) [log10CFU/ml]	Activity (Escherichia coli [10])	Activity (Escherichia coli [11]) [%]	Activity (Escherichia coli [12]) [log10CFU/ml]	Activity [13] [%]	Drug metabolism [14]
C[N+](C)(CCO)CCCOc1c2cc(CNc3ccc([N+](=O)[O-])c(C(F)(F)F)c3)cc1Cc1cc(CNc3ccc([N+](=O)[O-])c(C(F)(F)F)c3)cc(c1O)Cc1cc(CNc3ccc([N+](=O)[O-])c(C(F)(F)F)c3)cc(c1OCCC[N+](C)(C)CCO)Cc1cc(CNc3ccc([N+](=O)[O-])c(C(F)(F)F)c3)cc(c1O)C2.[Br-].[Br-]	98.9	Metabolite detected	Metabolite detected	99.2	1.96	Active	2.1	>99.95	>3.31	inactive	93.5	1.2	< 15	
NCCCNc1ccc([N+](=O)[O-])c(C(F)(F)F)c1														Metabolite detected
